Screens (PubChem BioAssay)
GSK3 alpha inh: inhibitors of human GSK-3 alpha kinase; P49840; ADP-Glo luminescence, 60 min; inhibition, % at 10 µM; actives 0.1% (n = 320,000); AID 2650;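 active = more than half of replicates show inhibition above 20%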;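 also: GST-tagged GSK-3 alpha with peptide substrate and 25 µM ATP; 0% = DMSO neutral wells and 100% = GW8510 positive control wells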
Target sequence (P49840 whole entry, looked up): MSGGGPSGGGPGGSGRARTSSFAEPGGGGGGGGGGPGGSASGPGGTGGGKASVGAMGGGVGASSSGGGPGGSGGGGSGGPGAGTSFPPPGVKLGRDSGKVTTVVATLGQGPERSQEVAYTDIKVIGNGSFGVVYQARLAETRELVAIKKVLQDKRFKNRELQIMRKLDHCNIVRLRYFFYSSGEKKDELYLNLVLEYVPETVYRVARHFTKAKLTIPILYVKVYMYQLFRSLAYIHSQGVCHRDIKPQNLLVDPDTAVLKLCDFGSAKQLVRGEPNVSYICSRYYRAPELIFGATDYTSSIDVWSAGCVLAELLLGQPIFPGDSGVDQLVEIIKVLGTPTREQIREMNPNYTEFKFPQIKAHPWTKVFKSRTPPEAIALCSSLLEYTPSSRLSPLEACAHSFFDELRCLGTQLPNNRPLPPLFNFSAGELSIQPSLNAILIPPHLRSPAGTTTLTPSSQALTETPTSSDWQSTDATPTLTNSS
Rin1 Abl inh: inhibitors of human Rin1-Abl protein interaction; P00519+Q13671; TR-FRET Rin1/Abl binding, biochemical; inhibition, % at 7.35 µM; actives 0.4% (n = 360,000); in the data active = inhibition above about 5%, passing the limit was not always enough
Arr AP2 block: blocks beta-arrestin peptide binding to AP2 adaptin; actives 0.31% (n = 340,000); FITC-arrestin peptide / GST-AP2 beads, flow cytometry; AP2 beta2 appendage carries R879A mutation; inhibition, % at 10 µM;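 active = inhibition above a set limit, near 3 SD of compounds lacking own fluorescence, cut at about 54% in these data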;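 also: plate controls were DMSO wells for no effect and 5 µM unlabelled arrestin peptide for full effect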
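Material – GST-tagged AP2 beta2-adaptin appendage (R879A) on 4 µm glutathione beads · Probe or stimulus – fluorescein-tagged arrestin peptide at 50 nM final · Timing – 12 min plus 1 h, RT · Detection – bead flow cytometry, FITC channel · Read-out basis – inhibition as reduced fluorescein signal on beads, percent · Medium – PBS plus Tween 20 (0.05%) and BSA (0.1%)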
GSK3B inh: human GSK3beta kinase inhibition. GST-GSK3beta kinase, ADP-Glo luminescence, 60 min; stronger effect = lower value. activity score (negative = inhibition), % at 10 µM. actives 0.038% (n = 300,000). AID 2097;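 active = more than half of replicate wells score below -50%, meaning over 50% inhibition versus plate controls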;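 also: 0% = median DMSO wells and -100% = median GW8510 positive control wells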
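Assay system: GST-tagged human GSK3beta kinase, cell-free; Input: 1.6 ng GSK3beta; Medium: Tris/MgCl2 kinase buffer; Timing: 60 min enzyme reaction, room temperature; Signal: ADP-Glo luminescence quantifying ADP generated by kinase; Evaluation: score relative to plate controls; Benchmarks: DMSO neutral wells and GW8510 at 20 µM as positive.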
STK33 kinase inh: inhibitors of human STK33 kinase; Q9BYT3; actives 0.073% (n = 320,000); purified STK33, MBP phosphorylation, ADP-Glo luminescence; inhibition, % at 10 µM;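 active = inhibition at or above 25%, using the most active replicate where run in duplicate; inactive = inhibition below 25%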
DYRK1A inh: blocks rat Dyrk1A kinase activity; Q63470; ADP-Glo luminescence, NFATc1 peptide; inhibition, % at 12.5 µM; actives 0.43% (n = 310,000); AID 504441; in the data active = inhibition above about 50%;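 also: plate controls were vehicle with enzyme for no effect and no enzyme for full effect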
ADP-Glo artifact: counter-screen for Dyrk1A inhibitors: ADP-Glo luciferase artifacts; shares compounds with DYRK1A inh; 1,300 tested, under 10 active; ADP-Glo luciferase artifact assay, no Dyrk1A, luminescence; AID 588348; AC50, µM (highest dose often 12 µM), inactives show top-dose activity change, negative = inhibition;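 active = fitted half-maximal dose AC50 no more than ten times the top valid tested dose, with luminescence dropping as dose rises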
The depositor's hits bear a star; / = no result shown. An excerpt weighted towards active compounds, which were near 0.99% of everything screened.

SMILES	GSK3 alpha inh	Rin1 Abl inh	Arr AP2 block	GSK3B inh	STK33 kinase inh	DYRK1A inh	ADP-Glo artifact
C=CCn1c(SCC(=O)Nc2nc3ccccc3s2)nc(O)c(CC)c1=O	0	1	-4	3	1	51*	6%
N#CC(C#N)=C1NC(N)=C(C#N)C(c2ccccc2)=C1C#N	39	-32	8	-31	9	66*	8%
Cc1ccc(OCCCC(=O)N(C)CC(=O)Nc2c(C)cccc2C)cc1	/	0	/	/	/	/	/
CC(c1ccccc1)N(CCC(c1ccccc1)C1CCOC(C)(C)C1)C(=O)c1ccco1 (configuration not stated)	-4	-1	4	-5	0	-6	/
C[C@H]1CN([C@@H](C)CO)C(=O)c2cc(Br)cnc2O[C@@H]1CN(C)C(=O)C1CCC1	/	0	/	/	/	/	/
CCCCn1nc(NC(=O)CC)c2cc3cc(OC)ccc3nc21	16	1	-3	-1	0	5	/
CCCCn1nc(C(=O)N(C)CC(=O)Nc2cccc(F)c2)c2ccccc2c1=O	/	1	-20	5	/	0	/
CCOC(=O)c1cnn(-c2ccccc2)c1NC(=O)c1ccccc1C	0	3	24	1	1	/	/
c1nc(N2CCCCCC2)c2[nH]cnc2n1	28	-1	21	-2	10	11	/
CC(C)=CCOc1c2ccoc2cc2oc(=O)ccc12	-2	0	5	-4	-1	34	/
CN1CCn2cnc(C(=O)N3CCN(c4ccccc4)CC3)c2C1=O	/	0	/	/	/	/	/
CCOC(=O)C1=CCC(c2ccc(Cl)cc2)N(S(=O)(=O)c2ccc(C)cc2)C1 (configuration not stated)	/	3	/	/	/	/	/
Cc1ccnc(NC(=O)c2cccc(S(=O)(=O)N3CCN(c4ccccc4)CC3)c2)c1	-2	1	-11	2	0	60*	6%
CCOCCOc1nc2c(c(=O)n(C)c(=O)n2C)n1Cc1ccc(C)cc1	0	-1	4	-2	0	60*	9%
COc1ccc(C(=O)N2CCN(c3c(C)cccc3C)CC2)cc1OC	/	0	25	1	-1	59*	9%
COc1cccc(Cn2nnc(C(=O)NCCc3ccc(Cl)cc3)c2N)c1	-1	1	14	4	-4	56*	9%
CC(C)N1CCSC1=S	/	3	0	/	/	4	/
CCCC(=O)NC(C)c1nc2ccccc2n1CC (configuration not stated)	1	-3	0	0	0	-2	/
COc1cc(CNC(C)(C)CO)cc(Br)c1OCc1ccccc1	0	2	-2	1	0	1	/
Cc1ccc(S(=O)(=O)Nc2ccccc2C(=O)N2CCCCC2C)c(C)c1NS(C)(=O)=O (configuration not stated)	0	3	1	/	-1	3	/
Cc1ccc(Cl)cc1N1CCN(C(=O)c2noc(C(C)C)c2[N+](=O)[O-])CC1	0	0	5	3	-1	/	/
O=C1c2c(O)ccc(O)c2C(=O)c2c(NCCNCCO)ccc(NCCNCCO)c21	62*	-34	28	/	66*	52*	3%
COc1ccc(C(=O)c2sc(Nc3ccccc3F)nc2N)cc1	56*	-2	-3	-19	3	61*	8%
CCOC(=O)C1CCCN(c2c(NCCN(C)Cc3ccccc3)c(=O)c2=O)C1 (configuration not stated)	-1	2	8	-4	-1	61*	6%
COc1ccc(C2Nc3ccccc3C(=O)N2NS(=O)(=O)c2ccccc2)cc1OC (configuration not stated)	0	-2	11	3	0	-7	/
SMILES	GSK3 alpha inh	Rin1 Abl inh	Arr AP2 block	GSK3B inh	STK33 kinase inh	DYRK1A inh	ADP-Glo artifact
Cc1ccc(NC(=S)Nc2ccc3cn[nH]c3c2)cc1	-2	-7	-5	1	9	63*	12%
CN(CC(=O)Nc1ccc(Cl)cc1)C(=O)CNC(=O)c1ccc(Br)o1	-1	3	41	-1	/	-4	/
CCN(CC)C(=O)c1nc[nH]c1C(=O)N1CCC(C)CC1	-1	-1	9	/	1	1	/
O=[N+]([O-])c1ccc(-c2nc3ccc([N+](=O)[O-])cc3[nH]2)cc1	0	-1	6	2	0	29	/
COc1cc(CC(=O)OCC(=O)N2CCN(C(=O)c3ccco3)CC2)cc(OC)c1OC	0	3	-13	/	1	-2	/
COCCN=C1N[C@@H](c2cccc(C(F)(F)F)c2)C(C(=O)OC)=C(C)N1Cc1ccccc1	5	-5	-18	-2	0	57*	8%
C=CCOc1c(CNc2ccc3[nH]c(=O)[nH]c3c2)cccc1OC	1	-1	20	0	0	/	/
CCc1ccc(C(=O)Nc2cccc(-c3nn[nH]n3)c2)s1	1	-3	-2	3	-1	83*	10%
Cc1ccc2c(c1)C(=C(C#N)C#N)CCN2	/	0	1	/	/	61*	9%
Cc1nc(NC(=O)c2ccccc2)sc1-c1csc(NCc2ccco2)n1	/	-2	-7	-3	/	67*	7%
CCCCN1CC(COCc2ccccc2)Oc2cccc(Oc3ccc(OC)cc3)c2S1(=O)=O (configuration not stated)	/	-1	23	/	/	/	/
COc1cccc(NC(=O)c2sc(NC(=O)c3ccncc3)nc2C)c1	-3	-1	-16	-5	4	54*	8%
Oc1ccc(-c2nc(-c3ccc(O)c(O)c3)cs2)cc1	31	1	2	4	19	72*	7%
CCOC(=O)N1CCN(C(=O)c2cn(C)c3ccc(S(=O)(=O)N(C)C4CCCCC4)cc3c2=O)CC1	-2	0	-9	-1	0	-2	/
COc1ccc(Cn2c(/C=C/c3ccccc3)nc3ccccc32)cc1	0	-7	-6	-4	1	0	/
CCOc1cc(-c2nc3ccccc3s2)ccc1O	-1	-1	3	4	0	58*	8%
Cc1cc(=O)n2nc(N3CCCC(C(=O)N4CCOCC4)C3)sc2n1 (configuration not stated)	-1	1	-1	/	-2	7	/
CCN1CCN(c2nc(Nc3cccc(C)c3)nc(N)c2[N+](=O)[O-])CC1	12	-4	1	0	3	60*	8%
COc1ccc(-c2csc(NC(=O)CN3C(=O)NC4(CCCC4)C3=O)n2)cc1	-3	2	30	1	0	1	/
O=C(COc1ccccc1)Nc1cccc(-c2cn3cccnc3n2)c1	2	3	41	1	3	54*	8%
O=C(COc1ccccc1)Nc1cccc(-c2nn[nH]n2)c1	20	-1	-6	-1	4	70*	7%
Cn1c(=O)c2c(nc(NCc3ccco3)n2CC(O)COc2ccccc2)n(C)c1=O (configuration not stated)	2	-4	-1	0	-2	56*	8%
N=C1/C(=C\c2ccc(-c3cccc(C(=O)O)c3)o2)C(=O)N=C2SC=C(c3ccccc3)N12	2	-4	-6	0	3	61*	8%
